≈ marks a conversion by molar mass, not a printed value. Calls of active or inactive are those of the source. The rule behind the calls is not given here.

The test system of test [1] is Klebsiella pneumoniae. Put plainly: Antimicrobial activity against Klebsiella pneumoniae 52145. It is filed as functional.
For test [2], the system named is Klebsiella pneumoniae. Put plainly: Antimicrobial activity against Klebsiella pneumoniae 52OmpA2 at 80 ug/disk by disk diffusion method. It is filed as functional. Conditions: 52OmpA2, read-out: IZ. An outline of the steps: (§1)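 Disk diffusion with novobiocin at 80 µg per disk. The diffusion halo was measured in cm and reported as mean ± error, with groups compared by P value.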

Test [3] has as its system Klebsiella pneumoniae. The experiment in a line: Antimicrobial activity against Klebsiella pneumoniae 52OmpA2 at 100 ug/disk by disk diffusion method. It is filed as functional, organism-based. An outline of the steps: (§2)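 Disk diffusion with SDS at 100 µg per disk.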
For orientation: Agar diffusion results depend on both activity and mobility in agar.

Test [4] relates to Klebsiella pneumoniae. The experiment in a line: Antimicrobial activity against Klebsiella pneumoniae 52145 at 100 ug/disk by disk diffusion method. It is filed as functional, organism-based. An outline of the steps:
as §2

Test [5] has as its system Klebsiella pneumoniae. Put plainly: Antimicrobial activity against Klebsiella pneumoniae 52OmpA2Com. It counts as functional.
The subject of test [6] is Klebsiella pneumoniae. The experiment in a line: Antimicrobial activity against Klebsiella pneumoniae 52OmpA2Com by Etest. It counts as functional, organism-based.
The subject of test [7] is Klebsiella pneumoniae. Put plainly: Antimicrobial activity against Klebsiella pneumoniae 52145 assessed as decrease in bacterial survival at 1 ug/ml pre-exposed for 1 hr during growth phase. It counts as functional, organism-based. The procedure, abridged: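 Cells were pretreated during growth with polymyxin B (final 1 µg/ml, 1 h), washed, and then tested for polymyxin B susceptibility by the same survival assay, alongside untreated cells. Values are the mean ± SD of six samples from three independently grown batches. Pretreated and untreated cells were compared by two-tailed t test.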

Test [8] concerns Klebsiella pneumoniae. The experiment in a line: Antimicrobial activity against Klebsiella pneumoniae 52145 assessed as induction of bacterial wall damage by propidium iodide staining-based fluorescence spectroscopy. It is filed as functional, organism-based.
Test [9] relates to Klebsiella pneumoniae. Put plainly: Binding affinity to wcaK2-deficient Klebsiella pneumoniae 52145 lipopolysaccharide assessed as amount of peptide bound at 16 ug/ml after 30 mins. The procedure, abridged: (§3)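 LPS was purified from capsule (CPS) mutants to avoid copurifying capsule. LPS at 50 µg/ml was incubated with polymyxin B at 16 µg/ml for 30 min, and the bound peptide was measured in µg/ml.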

The test system of test [10] is Klebsiella pneumoniae. The experiment in a line: Antimicrobial activity against Klebsiella pneumoniae 52145 by Etest. It is filed as functional, organism-based.
For test [11], the system named is Klebsiella pneumoniae. Put plainly: Binding affinity to Klebsiella pneumoniae 52145 outer membrane assessed as amount of peptide bound at 16 ug/ml after 30 mins. The procedure, abridged:
(§4)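 Bacteria were incubated with the peptide for 30 min, and the amount of peptide bound was then determined, expressed in µg/ml. Strains were compared by two-tailed t test.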

The subject of test [12] is Klebsiella pneumoniae. The experiment in a line: Antimicrobial activity against Klebsiella pneumoniae 52OmpA2 by Etest. It counts as functional, organism-based.
Test [13] concerns Klebsiella pneumoniae. Put plainly: Antimicrobial activity against wcaK2-deficient Klebsiella pneumoniae 52145 assessed as decrease in bacterial survival. It counts as functional, organism-based. An outline of the steps: (§5)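 Bacterial survival assay: cells were exposed to polymyxin B or protamine for 1 h, or to HNP-1 at a fixed 20 µg/ml for 3 h, and surviving bacteria were then counted. Polymyxin B curves are the mean ± SD of six samples from three independently grown batches. HNP-1 data are the mean ± SD of three experiments, each run in duplicate. Strains were compared by two-tailed t test.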

The subject of test [14] is Klebsiella pneumoniae. The experiment in a line: Binding affinity to Klebsiella pneumoniae 52OmpA2 outer membrane assessed as amount of peptide bound at 16 ug/ml after 30 mins. The procedure, abridged: as §4
Test [15] relates to Klebsiella pneumoniae. Put plainly: Antimicrobial activity against Klebsiella pneumoniae 52OmpAK36 harboring OmpA K36 mutant gene assessed as decrease in bacterial survival after 1 hr by coomassie blue staining. It is filed as functional, organism-based.
Test [16] has as its system Klebsiella pneumoniae. Put plainly: Antimicrobial activity against Klebsiella pneumoniae 52OmpA2Com assessed as decrease in bacterial survival after 1 hr. It is filed as functional, organism-based. An outline of the steps:
as §5

The test system of test [17] is Klebsiella pneumoniae. Put plainly: Antimicrobial activity against wcaK2-deficient Klebsiella pneumoniae 52OmpA2 assessed as decrease in bacterial survival. It is filed as functional, organism-based. An outline of the steps: as §5
Test [18] deals with Klebsiella pneumoniae. The experiment in a line: Antimicrobial activity against Klebsiella pneumoniae 52OmpA2 assessed as induction of bacterial wall damage by propidium iodide staining-based fluorescence spectroscopy. It is filed as functional, organism-based.
The test system of test [19] is Klebsiella pneumoniae. Put plainly: Antimicrobial activity against Klebsiella pneumoniae 52OmpA2 assessed as decrease in bacterial survival after 1 hr. It is filed as functional, organism-based. An outline of the steps:
as §5

The test system of test [20] is Klebsiella pneumoniae. Put plainly: Antimicrobial activity against Klebsiella pneumoniae 52145 assessed as decrease in bacterial survival after 1 hr. It is filed as functional, organism-based. An outline of the steps: as §5
Test [21] deals with Klebsiella pneumoniae. The experiment in a line: Binding affinity to wcaK2-deficient Klebsiella pneumoniae 52OmpA2 lipopolysaccharide assessed as amount of peptide bound at 16 ug/ml after 30 mins. The procedure, abridged: as §3
Test [22] concerns Klebsiella pneumoniae. The experiment in a line: Antimicrobial activity against Klebsiella pneumoniae 52145 at 80 ug/disk by disk diffusion method. It is filed as functional, organism-based. The procedure, abridged:
as §1

One may read the MIC as the lowest concentration found to suppress growth. Low values mean inhibition by little substance, high ones a need for much substance. Take `CC1(C)S[C@@H]2[C@H](NC(=O)[C@H](N)c3ccc(O)cc3)C(=O)N2[C@H]1C(=O)O` [AMOXICILLIN]: in the test on Klebsiella pneumoniae [1], the lowest concentration to inhibit growth (MIC) was 2 µg/mL (≈ 5.47 µM).
The same measure, in the same setting: with `CO/N=C(\C(=O)N[C@@H]1C(=O)N2C(C(=O)O)=C(COC(C)=O)CS[C@H]12)c1csc(N)n1` [CEFOTAXIME] the figure was 0.05 µg/mL (≈ 0.11 µM); with `O=C(O)c1cn(C2CC2)c2cc(N3CCNCC3)c(F)cc2c1=O` [CIPROFLOXACIN], 0.05 µg/mL (≈ 0.151 µM).
On the same count and under the same terms, with `C[C@@H](O)[C@H]1C(=O)N2C(C(=O)O)=C(SCCNC=N)C[C@H]12` [IMIPENEM ANHYDROUS] the figure was 0.05 µg/mL (≈ 0.167 µM).
On to `CO[C@@H]1[C@@H](OC(N)=O)[C@@H](O)[C@H](Oc2ccc3c(O)c(NC(=O)c4ccc(O)c(CC=C(C)C)c4)c(=O)oc3c2C)OC1(C)C` [NOVOBIOCIN], for which, in the test with Klebsiella pneumoniae [2], the zone of inhibition at 80 µg/disc was determined as 8.5 mm. In addition, the outcome in the test on Klebsiella pneumoniae [3] and with Klebsiella pneumoniae [4] was inactive.
In the case of GENTAMICIN, the MIC in the test with Klebsiella pneumoniae [5] and against Klebsiella pneumoniae [1] was 0.15 µg/mL throughout.
POLYMYXIN B: the values for the MIC against Klebsiella pneumoniae [6], with Klebsiella pneumoniae [10] and against Klebsiella pneumoniae [12] were 0.75 µg/mL, 0.75 µg/mL and 0.31 µg/mL, respectively. Further, the outcome in the test on Klebsiella pneumoniae [7], in the test on Klebsiella pneumoniae [8], in the test on Klebsiella pneumoniae [18] and in the test on Klebsiella pneumoniae [20] was inactive. Moreover, the Activity in the test on Klebsiella pneumoniae [9] is 4.8 µg/mL; in the test with Klebsiella pneumoniae [11], 7.4 µg/mL; in the test on Klebsiella pneumoniae [14], 8.1 µg/mL; in the test with Klebsiella pneumoniae [21] it was 4.4 µg/mL. Besides, the inhibition result in the test with Klebsiella pneumoniae [13], in the test on Klebsiella pneumoniae [17] and with Klebsiella pneumoniae [19] was “Active” throughout. The inhibition entry in the test with Klebsiella pneumoniae [15] was “inactive”. The result in the test on Klebsiella pneumoniae [16] was Active. The same compound came in with an inhibition zone (IZ) with Klebsiella pneumoniae [22] of 9 mm.

The values above are taken from ChEMBL document CHEMBL1629613, “Klebsiella pneumoniae OmpA confers resistance to antimicrobial peptides” (2009).
